Calls of active or inactive are those of the source.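 Rule for the calls, unless noted: active = inhibition above 20% together with a positive visual image hit; inconclusive = visual image hit but inhibition not above 20%; inactive = no visual image hit.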
What was measured:
[1] = inhibitors of TNFa-induced NFkB p65 translocation, primary screen, imaging, HUVEC, MLSMR starter and 10KST1 sets (AID 438); conditions: HUVEC TNFa-induced p65 nuclear translocation; cell count: measured here: nuclei count (cytotoxicity indicator), at 2.08 µM; inhibition: at 2 µM, stronger effect = higher value, 0% TNFa-plus-vehicle, 100% no-TNFa wells;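 note: compound added about 3h40 before a 20 min TNFalpha stimulation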;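 for inhibition: signal is the nuclear over cytoplasmic p65 intensity ratio per well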
[2] = inhibitors of mutant huntingtin aggregation, primary screen, imaging, exon1htt(103Q)mCFP cells, high-content imaging (AID 483;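 active = visual image review flags a hit and inhibition of aggregation exceeds 20%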;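 note: compound exposure lasted 3 days before fixation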;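 for nuclei count: percent of the per-plate median nuclei count of sample wells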); conditions: exon1htt(103Q)mCFP cell line, aggregate imaging, at 2 µM; inhibition of aggregation: stronger effect = higher value; nuclei count: measured here: cell count, toxicity
[3] = inhibitors of E-selectin induction by TNFa, primary screen, imaging, HUVEC, immunofluorescence, MLSMR starter and 10KST1 sets (AID 487;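 active = visually confirmed hit in the image check and inhibition above 20%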;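 for inhibition: signal is fraction of cell area covered by stained E-selectin grains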;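 for nuclei count: 100% = median nuclei count of all wells on the same plate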); conditions: HUVEC TNFalpha-induced E-selectin immunofluorescence imaging, at 2 µM; inhibition: stronger effect = higher value; nuclei count: measured here: cell number, toxicity
[4] = molecular target: Voltage-gated potassium channel subunit beta-2 (Rattus norvegicus) (UniProt P62483); assay: KvBeta enzyme negative modulators, primary screen, biochemical, NADPH fluorescence (AID 622;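 active = fluorescence slope higher than the sample average by over 3 SD, cut at about -0.22 in these data, passing the limit was not always enough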;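 note: slope of raw intensity against log time taken from 70 to 1610 s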); conditions: recombinant KvBeta, 4-cyanobenzaldehyde reduction, at 10 µM, stronger effect = higher value
Voltage-gated potassium channel subunit beta-2 (Rattus norvegicus), sequence (P62483 whole entry, looked up): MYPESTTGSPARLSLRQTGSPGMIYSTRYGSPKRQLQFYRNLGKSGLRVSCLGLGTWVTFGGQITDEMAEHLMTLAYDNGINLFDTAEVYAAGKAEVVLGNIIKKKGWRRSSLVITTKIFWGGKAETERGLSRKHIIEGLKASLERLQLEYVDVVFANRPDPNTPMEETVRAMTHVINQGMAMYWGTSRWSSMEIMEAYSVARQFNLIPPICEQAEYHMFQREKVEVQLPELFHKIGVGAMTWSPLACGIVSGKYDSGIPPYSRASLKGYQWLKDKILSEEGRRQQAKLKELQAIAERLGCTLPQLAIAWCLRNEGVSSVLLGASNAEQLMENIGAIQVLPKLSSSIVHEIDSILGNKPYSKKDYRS

[5] = molecular target: Voltage-gated potassium channel subunit beta-2 (Rattus norvegicus) (UniProt P62483); assay: KvBeta positive modulators, primary screen, biochemical, NADPH fluorescence (AID 623;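 active = NADPH fluorescence slope more negative than the mean of all samples by about 3 SD, 99.7% confidence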;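 note: fluorescence intensity change per second fitted from 20 to 320 s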); conditions: Recombinant KvBeta, NADPH fluorescence decrease slope, 10 min; at 10 µM; stronger effect = lower value
[6] = molecular target: Muscarinic acetylcholine receptor M4 (Homo sapiens) (UniProt P08173); assay: compounds altering M4/GIRK thallium flux, either direction, primary screen, M4 allosteric agonist project, cell-based, HEK293 M4/GIRK, BTC-AM (AID 625;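 active = fluorescence slope after compound addition differing from the mean of all tested samples at 99.7% confidence, mostly higher but some lower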;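 note: thallium influx through GIRK channels coupled to M4 in HEK293 cells with BTC-AM dye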); conditions: at 10 µM, actives lie on both sides
Muscarinic acetylcholine receptor M4 (Homo sapiens), sequence (P08173 whole entry, looked up): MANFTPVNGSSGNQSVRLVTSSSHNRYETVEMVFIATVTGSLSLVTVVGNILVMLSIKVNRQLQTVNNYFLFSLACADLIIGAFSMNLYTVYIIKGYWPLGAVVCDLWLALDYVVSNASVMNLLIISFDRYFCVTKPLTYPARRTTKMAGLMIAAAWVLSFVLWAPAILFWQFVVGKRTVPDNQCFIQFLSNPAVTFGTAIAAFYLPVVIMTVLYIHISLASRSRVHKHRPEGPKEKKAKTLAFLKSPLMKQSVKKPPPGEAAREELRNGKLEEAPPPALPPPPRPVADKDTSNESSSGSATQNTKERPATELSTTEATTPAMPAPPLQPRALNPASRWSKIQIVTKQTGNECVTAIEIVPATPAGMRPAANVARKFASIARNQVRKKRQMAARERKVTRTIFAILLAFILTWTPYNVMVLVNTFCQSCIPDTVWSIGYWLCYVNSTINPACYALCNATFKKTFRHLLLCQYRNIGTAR
In short: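 Assay system: HEK293 cells with M4 receptor and GIRK channels / Controls: carbachol and DMSO controls / Schedule: 1 h dye loading, 2 min kinetic read / Technique: kinetic fluorescence with BTC-AM dye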

[7] = inhibitors of Sendai virus-induced IRF3 signaling, primary screen, TLR/RLR signaling modifier project, cell-based, Sendai virus stimulus, luciferase, 10K MLSCN set (AID 602276;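 active = inhibition at or above 50% at 10 µM; inactive = inhibition below 50%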;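 note: firefly luciferase from ISG56 promoter only with Renilla not read in this screen; 0% = Sendai virus plus DMSO and 100% = medium plus DMSO without virus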); conditions: HEK293 RL24 IRF3 luciferase reporter, at 10 µM, stronger effect = higher value
[8] = inhibitors of poly I:C-induced TLR3 signaling, primary screen, cell-based, poly I:C stimulus, luciferase, 10K MLSCN set (AID 602277;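 active = inhibition of the reporter signal at or above 50%; inactive = inhibition below 50%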); conditions: HEK293-TLR3 RL24 IRF3 luciferase reporter, at 10 µM, stronger effect = higher value

| Structure (SMILES) | cell count [1] | inhibition [1] | inhibition of aggregation [2] | nuclei count [2] [%] | inhibition [3] | nuclei count [3] [%] | fluorescence slope [4] | NADPH fluorescence slope [5] | fluorescence slope [6] | inhibition [7] | inhibition [8] |
| --- | --- | --- | --- | --- | --- | --- | --- | --- | --- | --- | --- |
| COc1nc(OC)nc(N2CCC(NC(=O)C(Cc3ccc(C(C)C)cc3)NC(C)=O)CC2)n1 (configuration not stated) | 800 | -5.5% (inactive) | -37.6% (inactive) | 119 | -10.4% (inactive) | 130 | -0.486 (inactive) | -4.2e-05 (inactive) | 0.00515 (inactive) | 12.2% (inactive) | 11.8% (inactive) |
| COc1ccc(CCNC(=O)COc2ccc(S(=O)(=O)N3CCOCC3)cc2)cc1 | 588 | -17.6% (inactive) | 10.7% (inactive) | 88.7 | 11.7% (inactive) | 116 | -0.32 (inactive) | -4.1e-05 (inactive) | 0.00641 (inactive) | 12.7% (inactive) | 23% (inactive) |
| Cc1cccn2c(=O)c3cc(C#N)c(=NC(=O)c4ccncc4)n(Cc4ccco4)c3nc12 | 386 | -1% (inactive) | 5% (inactive) | 99.9 | -36.9% (inactive) | 114 | -0.535 (inactive) | -1.2e-05 (inactive) | 0.00818 (inactive) | 10.3% (inactive) | 19.4% (inactive) |
| Cc1[nH]c(=O)[nH]c(=O)c1S(=O)(=O)N1c2ccc(F)cc2CCC1C (configuration not stated) | 307 | -3.4% (inactive) | -5% (inactive) | 112 | -175% (inactive) | 96.2 | -0.461 (inactive) | -3.2e-05 (inactive) | 0.00639 (inactive) | 9.62% (inactive) | 21.9% (inactive) |
| Cc1ccc(-c2cc(C(=O)Nc3cc(C)ccc3C)[nH]n2)c(O)c1 | 390 | -4.3% (inactive) | 3.8% (inactive) | 120 | -50.5% (inactive) | 144 | -0.362 (inactive) | 2.9e-05 (inactive) | 0.00727 (inactive) | -2.53% (inactive) | -27.3% (inactive) |
| COc1ccccc1Nc1nc(N)nc(CSc2nccc(C)n2)n1 | 701 | -8.6% (inactive) | -9.5% (inactive) | 99.9 | 28.3% (inactive) | 112 | -0.546 (inactive) | 4.7e-05 (inactive) | 0.00561 (inactive) | 11.6% (inactive) | 5.69% (inactive) |
| Cc1nn(-c2nc3ccccc3[nH]2)c(N)c1-c1ccccc1 | 666 | -7.5% (inactive) | -12.6% (inactive) | 110 | -105% (inactive) | 110 | -0.47 (inactive) | -2.8e-06 (inactive) | 0.00573 (inactive) | -38.3% (inactive) | -134% (inactive) |
| Cc1cc(C)n2nc(C(=O)NCc3ccco3)nc2n1 | 389 | 1.4% (inactive) | 6.6% (inactive) | 103 | -3.3% (inactive) | 109 | -0.582 (inactive) | -4.1e-05 (inactive) | 0.00618 (inactive) | 10.5% (inactive) | 10.8% (inactive) |
| Cc1cc(NC(=O)CCC(=O)N(CCc2ccccc2)C(C(=O)NC2CCCC2)c2ccco2)no1 (configuration not stated) | 592 | -7.5% (inactive) | -11.5% (inactive) | 102 | 6.8% (inactive) | 101 | -0.483 (inactive) | 0.000137 (inactive) | 0.00558 (inactive) | 4.62% (inactive) | 19.1% (inactive) |
| CC(n1cnnn1)C12CC3CC(CC(C3)C1)C2 (configuration not stated) | 555 | 1.3% (inactive) | 0.3% (inactive) | 106 | 16.7% (inactive) | 114 | -0.495 (inactive) | 0.000168 (inactive) | 0.00589 (inactive) | 16.5% (inactive) | 32.3% (inactive) |
| Cc1ccc(OCC(O)Cn2c(=N)n(CCN3CCCCC3)c3ccccc32)cc1 (configuration not stated) | 277 | 4.5% (inactive) | 2.3% (inactive) | 63.4 | -6.5% (inactive) | 96.8 | -0.381 (inactive) | -4.1e-05 (inactive) | 0.00474 (inactive) | -33.6% (inactive) | 62.2% (active) |
| Cc1ccc(/C(O)=C2\C(=O)C(=O)N(CCCN(C)C)C2c2ccccn2)cc1 (configuration not stated) | 536 | 0.9% (inactive) | -3.7% (inactive) | 98.9 | -53.4% (inactive) | 132 | -0.514 (inactive) | -0.000162 (inactive) | 0.00375 (inactive) | 16.3% (inactive) | 8.71% (inactive) |
| COC(=O)c1ccc(CNC(=O)COc2ccccc2Br)o1 | 712 | -13.6% (inactive) | -7.2% (inactive) | 110 | 0.2% (inactive) | 81.7 | -0.556 (inactive) | -8.6e-06 (inactive) | 0.00463 (inactive) | 5.53% (inactive) | 1.32% (inactive) |
| COc1cccc(CN(C(=O)c2cc3ccccc3oc2=O)C2CC2)c1 | 459 | -6.2% (inactive) | -16% (inactive) | 108 | -52.3% (inactive) | 137 | -0.51 (inactive) | -2.3e-05 (inactive) | 0.00464 (inactive) | -43.3% (inactive) | -136% (inactive) |
| CCOC(=O)C1CCCN(C(=O)c2cc3c(C)nc4ccccc4c3o2)C1 (configuration not stated) | 525 | -14.7% (inactive) | 8.7% (inactive) | 100 | -91.4% (inactive) | 119 | -0.522 (inactive) | 0.000185 (inactive) | 0.00625 (inactive) | 14.5% (inactive) | 5.32% (inactive) |
| COCCn1c(=NC(=O)CSC(C)=O)sc2cc(F)ccc21 | 426 | -6.2% (inactive) | 33.6% (inactive) | 93.7 | -22% (inactive) | 106 | -0.379 (inactive) | 4.1e-05 (inactive) | 0.00556 (inactive) | 13.7% (inactive) | 22.7% (inactive) |
| CC(=O)Nc1ccc(S(=O)(=O)N2CCN(C(C)CCc3ccccc3)CC2)cc1 (configuration not stated) | 440 | 0% (inactive) | 2.6% (inactive) | 69.7 | 1.2% (inactive) | 96.1 | -0.538 (inactive) | -6.4e-05 (inactive) | 0.00422 (inactive) | 7.51% (inactive) | 20.1% (inactive) |
| COc1ccc2c(c1)CCc1c(C(=O)N3CC4(C)CC3CC(C)(C)C4)noc1-2 (configuration not stated) | 250 | -6.9% (inactive) | 18.9% (inactive) | 98.8 | -59% (inactive) | 104 | -0.586 (inactive) | -1.4e-05 (inactive) | 0.00924 (inactive) | 1.5% (inactive) | 10.1% (inactive) |
| COc1ccc(CC(=O)OCC(=O)NC(=O)NC2CCCCC2)cc1 | 505 | -13.7% (inactive) | -0.9% (inactive) | 80.9 | -5.5% (inactive) | 121 | -0.509 (inactive) | 4.4e-05 (inactive) | 0.00502 (inactive) | 9.64% (inactive) | 15.4% (inactive) |
| CC(=O)N1CCC2(CC1)CC(=O)c1cc(OCC(=O)NCc3ccco3)ccc1O2 | 376 | 6.6% (inactive) | -16.2% (inactive) | 113 | -143% (inactive) | 97.8 | -0.253 (inactive) | 1.5e-05 (inactive) | 0.00743 (inactive) | -7.82% (inactive) | 2.06% (inactive) |
| O=C(O)CCc1ccc(-c2cccs2)n1CCC(=O)O | 828 | -2.7% (inactive) | -3.1% (inactive) | 95.6 | -43% (inactive) | 116 | -0.55 (inactive) | -5.2e-05 (inactive) | 0.00465 (inactive) | 14.7% (inactive) | 20.5% (inactive) |
| CC1CN(c2c3c(nc4ncnn24)CCCC3)CC(C)O1 (configuration not stated) | 752 | 0% (inactive) | -14.4% (inactive) | 99.9 | -31.5% (inactive) | 106 | -0.481 (inactive) | 3.1e-05 (inactive) | 0.00504 (inactive) | 14.7% (inactive) | 21.5% (inactive) |
| CC1CCN(C(=O)c2cc(-c3ccc(Cl)c(Cl)c3)on2)CC1 | 435 | 0.9% (inactive) | 4.2% (inactive) | 94 | 6.5% (inactive) | 91.7 | -0.449 (inactive) | -3.4e-05 (inactive) | 0.00453 (inactive) | -41% (inactive) | -89% (inactive) |
| COc1ccc(-n2c(COc3ccccc3)nnc2SCc2ccc(C#N)cc2)cc1 | 687 | -7.7% (inactive) | -21% (inactive) | 56.4 | -58.1% (inactive) | 95.8 | -0.543 (inactive) | -5.8e-05 (inactive) | 0.00479 (inactive) | 3.44% (inactive) | 19.5% (inactive) |
| COc1cccc(OC)c1C(=O)N1CCN(S(=O)(=O)c2ccccc2)CC1 | 437 | 1.4% (inactive) | -1.7% (inactive) | 105 | -13.1% (inactive) | 102 | -0.531 (inactive) | -6.4e-05 (inactive) | 0.00446 (inactive) | -2.45% (inactive) | 19.4% (inactive) |
| Cc1cc(NC(=O)COc2cccc3cccnc23)no1 | 465 | 2% (inactive) | 11.9% (inactive) | 103 | -67.8% (inactive) | 106 | -0.385 (inactive) | -2.5e-05 (inactive) | 0.00637 (inactive) | -7.48% (inactive) | -15.6% (inactive) |
| Cc1ccc(-n2c3c(cc(C(=O)O)c2=O)C(=O)CC(C)(C)C3)cc1 | 418 | 2.8% (inactive) | 6.9% (inactive) | 109 | 3.1% (inactive) | 110 | -0.377 (inactive) | 4.6e-05 (inactive) | 0.00507 (inactive) | 17% (inactive) | 24.4% (inactive) |
